{
  "source": "paper PMC11842988",
  "about": "(Journal for Immunotherapy of Cancer, 2025)",
  "key": {"[1]": {"tested_on": "TAAp-specific CD8+ T cells, A2/DR1 mice", "assay_type": "in vivo, mouse", "conditions": "for TAAp-specific response, OMP versus TAAp immunization: figure 2F; for TAAp-specific IFN-γ response after OMP immunization: ex vivo restimulation with TAAp", "how_it_was_run": "(§1)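 HLA-A2/DR1 transgenic mice primed day 0, boosted day 14, s.c., with class I peptide (5, 30 or 95 nmol) plus UCP2 helper (30–100 µg) in Montanide ISA 51 VG (50:50). Spleens taken day 21 post-prime, or day 30 in the tumour study; RBCs lysed. 2×10^5 splenocytes/well restimulated ~20 h with 10 µM peptide at 37°C. PMA/ionomycin and EZH2-B2 controls. Media background subtracted; IFN-γ spots per 10^6 T cells.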"}, "[2]": {"tested_on": "OMP-/TAAp-specific CD8+ T cells in HD PBMCs", "assay_type": "cell-based, human", "conditions": "HLA-A2+ HD PBMCs after IVS with OMPs; average unless stated", "how_it_was_run": "(§2)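 HLA-A*02:01 donor PBMCs pulsed 24 h with OMPs (10 µM), CD137-enriched, expanded 8 days on anti-CD3/CD28 with IL-2/7/15/21. Restimulated every 10 days with mitomycin C-treated T2 cells loaded with peptide and β2-microglobulin. Antigen-specific frequency measured by CD8 plus pMHC tetramer staining. Per-donor cross-reactivity (%) computed from the TAA-specific and OMP-specific CD8+ percentages.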"}, "[3]": {"tested_on": "OMP-specific CD8+ T cells, A2/DR1 mice", "assay": "IFN-γ ELISpot of splenocytes from immunized A2/DR1 mice, restimulation with OMP", "assay_type": "in vivo, mouse", "conditions": "ELISpot day 30", "how_it_was_run": "as §1"}, "[4]": {"tested_on": "splenocytes pulsed with OMPs", "assay": "In vivo cytotoxicity in humanized HLA-A2 mice, OMP-pulsed splenocytes", "parameters": "species or system mouse", "conditions": "online supplemental figure 2", "how_it_was_run": "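Immunised A2/DR1 mice challenged i.v. 6 days post-boost; naïve mice received the same cells. Splenocytes from unimmunised syngeneic donors were pulsed with individual peptides (bright dye) and mixed 1:1 with unpulsed cells (dim dye). Read out 20 h later by flow cytometry. Specific lysis (%) = (% targets in naïve − % in immunised)/% in naïve × 100.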"}, "[5]": {"tested_on": "SARC-A2-hCD20-GFP sarcoma cells", "assay": "Tumor protection model, SARC-A2-hCD20-GFP sarcoma in A2/DR1 mice", "assay_type": "in vivo, mouse", "conditions": "OMP72 prime-boost, 0.5×10^6 SARC-A2-hCD20-GFP cells s.c., n=8 mice", "how_it_was_run": "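A2/DR1 mice given the prime-boost regimen (days 0 and 14). On day 21 post-prime, 0.5×10^6 SARC-A2-hCD20-GFP or SARC-A2-GFP sarcoma cells in PBS injected s.c. in the right flank; naïve mice as controls. Tumours measured by caliper twice weekly over 30 days (mm2). Endpoint at ≥300 mm2; n=8 per group.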"}, "[6]": {"tested_on": "human CD20 on SARC-A2-hCD20-GFP cells", "assay": "hCD20 expression of tumor cells at day 30", "assay_type": "in vivo, mouse", "conditions": "OMP72-immunized mice still bearing tumors, day 30, n=4"}, "[7]": {"tested_on": "antigen-specific CD8+ T cells in patient PBMCs", "assay": "Tetramer staining of patient PBMCs after 12 days IVS with OMPs", "assay_type": "cell-based, human", "conditions": "patients, EO2401", "how_it_was_run": "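Thawed patient PBMCs (2.5–3.5×10^6/well) rested 24 h, then given the OMP pool (1 µg/mL each) on day 1. IL-2 (2 ng/mL) added from day 3, with splits and feeds; harvested day 12. Stained 30 min at RT with separate OMP and TAAp tetramer mixes (2.5 µg/mL each), or matched pairs for cross-reactivity. Then CD4/CD8/CD14/CD19 and Zombie Aqua, 20 min 4°C. ≥600,000 cells acquired; % of live CD8+.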"}, "patient CD8+ T cells": {"tested_on": "patient CD8+ T cells", "assay": "Intracellular cytokine staining", "assay_type": "cell-based, human", "conditions": "for Cytokine levels after restimulation (ICS): post-IVS with OMPs", "how_it_was_run": "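Patient PBMCs expanded 12 days in vitro with the three-peptide bacterial pool (1 µg/mL each, added day 1) in IMDM/10% human serum/β-ME. IL-2 (2 ng/mL) added on day 3 and again on days 5, 7 and 9. Cells then restimulated with the indicated peptides. Intracellular IFN-γ, TNF, IL-2, CD154 and CD107a reported as % positive T cells.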"}, "OMP-loaded T2 cells": {"tested_on": "OMP-loaded T2 cells", "assay": "Cytotoxicity of sorted TAAp-specific T cells on OMP-loaded T2 cells", "assay_type": "cell-based, human", "conditions": "24 h, EZH2-loaded T2 as control", "how_it_was_run": "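Patient PBMCs stimulated 12 days in vitro with the three-peptide OMP pool. TAAp-tetramer+ CD8+ T cells sorted, then expanded on anti-CD3/CD28 activator with IL-2 (50 U/mL), IL-7, IL-15 and IL-21. CellTrace Violet-labelled T2 cells co-cultured with these T cells, peptide (OMP or EZH2 control) and β2-microglobulin at 37°C for 24 h in 50% RPMI/50% X-vivo 15. Media-only control. CD8 and near-IR live/dead stains; duplicates.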"}, "[8]": {"tested_on": "antigen-specific CD8+ T cells in patient PBMCs", "assay": "Tetramer staining of patient PBMCs ex vivo", "assay_type": "cell-based, human"}, "[9]": {"tested_on": "OMP-specific CD8+ T cells in HD PBMCs", "assay": "Prevalence of OMP-specific CD8+ T cells in healthy donors", "assay_type": "cell-based, human", "how_it_was_run": "as §2"}},
  "note": "“Also recorded” adds a separate entry of the source.",
  "data": [
    {"sequence": "ALNPELLAL [OMP12]", "values": [
      {"measurement": "TAAp-specific response, OMP versus TAAp immunization", "setting": "[1]", "result": "superior immunogenicity"},
      {"measurement": "Cross-reactivity OMP/TAAp in healthy donor CD8+ T cells", "setting": "[2]", "result": "above 66%"}
    ]},
    {"sequence": "AMNSLSLYI [OMP72]", "values": [
      {"measurement": "OMP72-specific IFN-γ-producing cells in responsive versus non-responsive mice", "setting": "[3]", "result": "comparable levels"},
      {"measurement": "Individual OMP-specific CTL activity", "setting": "[4]", "result": "negligible"},
      {"measurement": "Tumor protection after immunization", "setting": "[5]", "result": "half of the A2/DR1 mice; also recorded: could induce protection against CD20-expressing tumor cells"},
      {"measurement": "Tumor cells with loss of CD20 surface expression in non-controlled tumors", "setting": "[6]", "result": 99, "unit": "%"}
    ]},
    {"sequence": "FLAFVPLQL [OMP65]", "values": [
      {"measurement": "TAAp-specific IFN-γ response after OMP immunization", "setting": "[1]", "result": "> 5,000 SFU"},
      {"measurement": "TAAp-specific response, OMP versus TAAp immunization", "setting": "[1]", "result": "superior immunogenicity"}
    ]},
    {"sequence": "FLPFGFILPV [OMP16]", "values": [
      {"measurement": "TAAp-specific IFN-γ response after OMP immunization", "setting": "[1]", "result": "< 2,000 SFU"},
      {"measurement": "TAAp-specific response, OMP versus TAAp immunization", "setting": "[1]", "result": "superior immunogenicity"},
      {"measurement": "OMP-specific T cells also recognizing the matched TAAp", "setting": "[7]", "result": 1, "unit": "%"},
      {"measurement": "Cytokine levels after restimulation (ICS)", "setting": "patient CD8+ T cells", "result": "stronger cytokine levels"},
      {"measurement": "Killing of OMP-loaded T2 cells by corresponding TAAp-tetramer+ T cells", "setting": "OMP-loaded T2 cells", "result": "specifically killed"}
    ]},
    {"sequence": "FLYDVRTYL [OMP10]", "values": [
      {"measurement": "Cross-reactivity OMP/TAAp in healthy donor CD8+ T cells", "setting": "[2]", "result": "below 33%"}
    ]},
    {"sequence": "FMLGEFLKL [OMP17]", "values": [
      {"measurement": "TAAp-specific IFN-γ response after OMP immunization", "setting": "[1]", "result": "> 5,000 SFU"},
      {"measurement": "TAAp-specific response, OMP versus TAAp immunization", "setting": "[1]", "result": "superior immunogenicity"},
      {"measurement": "Cross-reactivity OMP/TAAp in healthy donor CD8+ T cells", "setting": "[2]", "result": "above 66%"},
      {"measurement": "OMP-specific T cells also recognizing the matched TAAp", "setting": "[7]", "result": 80, "unit": "%"},
      {"measurement": "BIRC5-specific CD8+ T cells of total circulating CD8+ T cells", "setting": "[8]; Patient #1", "result": "more than 20%"},
      {"measurement": "Tetramer+ T cells of total circulating CD8+ T cells, week 44", "setting": "[8]; Patient #1, ex vivo, week 44", "result": 3.27, "unit": "%"},
      {"measurement": "Tetramer+ T cells of total circulating CD8+ T cells, week 88", "setting": "[8]; Patient #1, ex vivo, week 88", "result": 17.4, "unit": "%"},
      {"measurement": "Tetramer+ T cells of total circulating CD8+ T cells, week 100", "setting": "[8]; Patient #1, ex vivo, week 100, listed as EO2317", "result": 32, "unit": "%"},
      {"measurement": "Simultaneous cytokine production on restimulation (polyfunctionality)", "setting": "patient CD8+ T cells; Patient #1, weeks 88 and 100", "result": "IFN-γ, TNF-α and CD107a simultaneously"},
      {"measurement": "Cytokine levels after restimulation (ICS)", "setting": "patient CD8+ T cells", "result": "stronger cytokine levels"},
      {"measurement": "Killing of OMP-loaded T2 cells by corresponding TAAp-tetramer+ T cells", "setting": "OMP-loaded T2 cells", "result": "specifically killed"}
    ]},
    {"sequence": "LLFGAPALL [BAFF-R77-85, reference compound]", "values": [
      {"measurement": "TAAp-specific response, OMP versus TAAp immunization", "setting": "[1]", "result": "weaker when mice were immunized with TAAps than with their mimic OMPs"}
    ]},
    {"sequence": "LMDLSTTEV [OMP18]", "values": [
      {"measurement": "TAAp-specific IFN-γ response after OMP immunization", "setting": "[1]", "result": "< 2,000 SFU"},
      {"measurement": "Cross-reactivity OMP/TAAp in healthy donor CD8+ T cells", "setting": "[2]", "result": "below 33%"},
      {"measurement": "OMP-specific T cells also recognizing the matched TAAp", "setting": "[7]", "result": "around 20%"},
      {"measurement": "Cytokine levels after restimulation (ICS)", "setting": "patient CD8+ T cells", "result": "stronger cytokine levels"},
      {"measurement": "Killing of OMP-loaded T2 cells by corresponding TAAp-tetramer+ T cells", "setting": "OMP-loaded T2 cells", "result": "specifically killed"}
    ]},
    {"sequence": "LMFGAPALV [OMP66]", "values": [
      {"measurement": "TAAp-specific IFN-γ response after OMP immunization", "setting": "[1]", "result": "> 5,000 SFU"},
      {"measurement": "TAAp-specific response, OMP versus TAAp immunization", "setting": "[1]", "result": "superior immunogenicity"}
    ]},
    {"sequence": "SLPDRILTV [OMP11]", "values": [
      {"measurement": "Cross-reactivity OMP/TAAp in healthy donor CD8+ T cells", "setting": "[2]", "result": "below 33%"}
    ]},
    {"sequence": "YIFEHPETA [OMP64]", "values": [
      {"measurement": "TAAp-specific IFN-γ response after OMP immunization", "setting": "[1]", "result": "< 2,000 SFU"},
      {"measurement": "Individual OMP-specific CTL activity", "setting": "[4]", "result": "lower"},
      {"measurement": "Cross-reactivity OMP/TAAp in healthy donor CD8+ T cells", "setting": "[2]", "result": "below 33%"},
      {"measurement": "Prevalence of OMP-specific CD8+ T cells in HLA-A2+ PBMC samples", "setting": "[9]", "result": 67, "unit": "%"}
    ]}
  ]
}
